Screening results deposited in PubChem BioAssay by several laboratories.
MC4R barr agon: agonists of human melanocortin 4 receptor (MC4R) beta-arrestin | P32245 | U2OS MC4R beta-arrestin complementation, luminescence; percent of melanotan II response, DMSO zero | activation, % at 8.9 µM | actives 0.98% (n = 360,000) | AID 540308;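 active = activation above a per-plate cutoff, the mean activation of sample wells on that plate plus 3 SD, cut at about 8% in these data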
Target sequence (P32245 whole entry, looked up): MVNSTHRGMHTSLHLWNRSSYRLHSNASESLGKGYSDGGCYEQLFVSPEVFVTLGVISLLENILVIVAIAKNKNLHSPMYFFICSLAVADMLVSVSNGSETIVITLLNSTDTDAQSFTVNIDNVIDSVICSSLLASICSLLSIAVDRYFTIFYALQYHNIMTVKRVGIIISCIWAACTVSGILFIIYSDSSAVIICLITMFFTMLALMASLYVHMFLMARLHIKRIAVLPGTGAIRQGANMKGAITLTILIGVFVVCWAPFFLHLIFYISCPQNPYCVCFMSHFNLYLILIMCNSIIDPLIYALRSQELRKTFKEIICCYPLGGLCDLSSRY
Efflux pump mplx: antifungal efflux pump inhibition, Nile Red retention. S. cerevisiae Candida pump triplex. actives 0.44% (n = 330,000). AID 485275. inhibition, % at 10 µM;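 active = plate passing quality check with inhibition over a set limit, or well fluorescence over plate mean plus 4 SD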;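 also: Nile Red retained in pooled yeast measured as flow cytometry median fluorescence; higher means more Nile Red kept so more efflux inhibition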
Calb FLC: affects C. albicans growth with fluconazole; C. albicans CaCi-2 + fluconazole, Alamar Blue growth, 48 h; growth inhibition, % (test concentration not listed); actives 0.57% (n = 300,000); AID 1979;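 active = growth inhibition above about 58% in most replicates, limit read from the data, passing the limit was not always enough; inconclusive = exactly half the replicates above a set limit; inactive = most replicates below a set limit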;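 also: all wells also contain fluconazole at 8 µg/ml as a sub-toxic cotreatment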
GalR3 antag: blocks the human galanin receptor 3; O60755; HEK293 GalR3-CNG cAMP membrane potential fluorescence; galR3 body fused to GalR1 C-terminus; inhibition, % at 3 µM; actives 0.44% (n = 360,000); AID 651719;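 active = inhibition above the screen-wide average plus 3 SD, cut at about 13% in these data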;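 also: forskolin and galanin both at EC90 stimulate the cells; cAMP rise reported by CNG channel membrane potential dye signal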
Target sequence (O60755 1-299 limits assumed): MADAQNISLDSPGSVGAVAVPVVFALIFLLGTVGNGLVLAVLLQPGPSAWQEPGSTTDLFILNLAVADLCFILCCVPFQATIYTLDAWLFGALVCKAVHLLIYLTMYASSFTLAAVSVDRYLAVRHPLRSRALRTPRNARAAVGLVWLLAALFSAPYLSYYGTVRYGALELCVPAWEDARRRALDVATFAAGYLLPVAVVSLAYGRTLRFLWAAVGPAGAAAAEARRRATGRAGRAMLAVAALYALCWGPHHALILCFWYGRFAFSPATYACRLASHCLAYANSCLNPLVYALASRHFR
MC4R antagonist: blocks human MC4R cAMP signaling | inhibition, % at 6.5 µM | P32245 | AID 540295 | MC4R-expressing cells, MTII-stimulated cAMP, LANCE TR-FRET | actives 0.48% (n = 360,000);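 active = inhibition above its plate's cutoff, the mean of tested wells on that plate plus 3 SD, cut at about 29% in these data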
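System: U2OS cells stably expressing human melanocortin 4 receptor (MC4R). Reagent: Melanotan II challenge after compound preincubation. Doses: 6.5 µM. Times: 30-min compound, 1-h challenge, 1-h detection, room temperature. Measured by: TR-FRET with Eu-cAMP and labeled anti-cAMP, 671 nm. Replicates: singlicate.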
TAG inh: triacylglycerol accumulation inhibition; AID 651582; actives 0.66% (n = 230,000); H9c2 cells, Nile Red lipid (TAG) fluorescence; cells loaded with 200 µM oleic acid; inhibition, % at 12.5 µM;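 active = pattern-corrected inhibition of lipid staining of at least 50% with the nuclear-stain viability signal not falling by more than 50%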
Each line names hits and unclear results; the compound was inactive in the other large screens. Only some compounds are listed: those with a hit (about 2.9% of all), similar ones and a draw of the others.

Cc1ccc(-c2cc(N)n(Cc3ccc(Cl)cc3)n2)cc1	GalR3 antag 89
CCCCC(=O)NC(c1ccccc1)c1ccc2cccnc2c1O (configuration not stated)	Calb FLC 89.1
CCC(C)(C)c1ccc(OCCCC[n+]2cccc(C)c2)c(C(C)(C)CC)c1	MC4R barr agon 19 (no result: Efflux pump mplx)
O=C(/C=C/c1cccc([N+](=O)[O-])c1)c1ccc([N+](=O)[O-])o1	MC4R antagonist 30
Oc1ccc(/C=N/n2c(COc3ccccc3)n[nH]c2=S)cc1O	Calb FLC 77.3 (no result: TAG inh)
O=C(COC(=O)c1cc(F)c(F)cc1Cl)NC1CCCCCC1	none (no result: Efflux pump mplx, Calb FLC)
Cc1cc(/C=N/NC(N)=S)c(C)n1-c1ccc(Cl)cc1	none (no result: TAG inh)
Cc1cc(C)cc(OCC(=O)Nc2ccc(N3CCCCC3)cc2)c1	MC4R barr agon 8.8
COC(=O)[C@]12C[C@H](CC(=O)NCCC(C)C)C(=O)N(Cc3ccccc3)C1=C[C@H](C(C)C)O[C@@H]2C1CC1	none (no result: MC4R barr agon, Efflux pump mplx, Calb FLC, MC4R antagonist, TAG inh)
CN1CCc2c(sc3nc(SCC(N)=O)n(-c4ccc(Cl)cc4)c(=O)c23)C1	Calb FLC 101 (no result: TAG inh)
NC(=O)c1cccc(Nc2nc(C(N)COCc3ccccc3)cs2)n1 (configuration not stated)	none (no result: Efflux pump mplx, Calb FLC)
COCc1[nH]nc2c1C(c1ccc(F)cc1)N(Cc1ccccc1)C2=O (configuration not stated)	none (no result: MC4R barr agon, Efflux pump mplx, Calb FLC, MC4R antagonist, TAG inh)
Cc1nonc1C(=O)N/N=C/c1ccc([N+](=O)[O-])o1	Calb FLC 82
Cc1ccc2nc(N(CCCN(C)C)C(=O)c3cc(-c4cccs4)nc4ccccc34)sc2c1	MC4R barr agon 9.2, TAG inh 54
CC1CC(C)CN(S(=O)(=O)c2ccc(Cl)cc2)C1 (configuration not stated)	MC4R barr agon 9.2
Cn1c(/C=C/c2cccc([N+](=O)[O-])c2)c([N+](=O)[O-])c(=O)n(C)c1=O	Calb FLC 94.3
CCCCNc1cnn(-c2ccccc2)c(=O)c1Cl	none
OC[C@@H]1CN(CCN2CCOCC2)C[C@H](n2cnc3c(N4CCCC4)ncnc32)O1	none (no result: Efflux pump mplx, Calb FLC)
O=C(Nc1ccc(-c2csc(Nc3ccc(Cl)cc3)n2)cc1)c1ccccc1	none (no result: Calb FLC)
C[C@@H]1COc2cccc(NC3CC3)c2S(=O)(=O)N1	none (no result: MC4R barr agon, Efflux pump mplx, Calb FLC, MC4R antagonist, TAG inh)
O=C(COC(=O)/C=C/c1ccccc1[N+](=O)[O-])Nc1ccc(OCc2ccccc2)cc1	MC4R barr agon 9.2 (no result: TAG inh)
CCOC(=O)c1c2c(n(-c3ccc(OC)cc3)c1C)C(=O)C(=O)c1ccccc1-2	TAG inh 71.0 (no result: Efflux pump mplx, Calb FLC, GalR3 antag)
O=C(NCc1ccccc1Cl)c1ccc(-c2ccccc2)cc1	MC4R barr agon 9.3 (no result: TAG inh)
O=C(Nc1ccc(Cl)c([N+](=O)[O-])c1)c1ccc(NCCCN2CCOCC2)c([N+](=O)[O-])c1	MC4R barr agon 20 (no result: TAG inh)
COc1ccc(NC(=O)C2Cc3c(-c4ccc(NC(C)=O)cc4)ccnc3O2)cc1OC (configuration not stated)	none (no result: Efflux pump mplx, Calb FLC)
COc1ccc(-c2cc(-c3c(O)c(OC)c4occc4c3OC)[nH]n2)cc1	Calb FLC 102 (no result: TAG inh)
Cc1ccc(C)c(C(O)c2ncc(-c3ccccc3Cl)[nH]2)c1 (configuration not stated)	none (no result: Efflux pump mplx, Calb FLC)
CCc1cc2cc(C(=O)Nc3ccccc3F)sc2s1	MC4R barr agon 9.0 (no result: TAG inh)
CCC(C(=O)NC(C)(C)C)n1c(C(c2ccccc2)c2ccccc2)nc2ccccc21 (configuration not stated)	none (no result: MC4R barr agon, Efflux pump mplx, Calb FLC, MC4R antagonist, TAG inh)
O=C(COC(=O)/C=C/c1ccccc1[N+](=O)[O-])Nc1ccc(OC(F)F)cc1	none (no result: TAG inh)
COc1cccc(C(NC(C)=O)c2ccc3cccnc3c2O)c1 (configuration not stated)	Calb FLC 79.6
COC(=O)C1=C(C)N(Cc2ccc(C(F)(F)F)cc2)C(=NCc2ccc(C(F)(F)F)cc2)NC1c1cccc(C(F)(F)F)c1 (configuration not stated)	none (no result: MC4R barr agon, Efflux pump mplx, Calb FLC, MC4R antagonist, TAG inh)
O=Cc1ccc(O)c2ncccc12	Calb FLC 94 (no result: Efflux pump mplx, GalR3 antag, TAG inh)
CC1(C(=O)NCc2ccccc2)CN(S(C)(=O)=O)CC(=O)N1CCc1ccccc1F (configuration not stated)	none (no result: MC4R barr agon, Efflux pump mplx, Calb FLC, MC4R antagonist, TAG inh)
O=S(=O)(Cc1ccccc1)N1CCc2ccccc21	Efflux pump mplx 2.7, Calb FLC 100 (no result: MC4R barr agon, GalR3 antag, MC4R antagonist, TAG inh)
N#Cc1c(-c2ccc(Cl)cc2)n(O)c2ccccc12	none (no result: Efflux pump mplx, Calb FLC, GalR3 antag)
CCn1c(=O)c(C(=O)Nc2ncccc2C)c(O)c2ccccc21	Calb FLC 96.1 (no result: TAG inh)
C#CCSc1nc2sc3c(c2c(=O)n1C)CCC3	MC4R barr agon 9.1 (no result: Calb FLC, TAG inh)
CCOC(=O)N1CCN(C(=O)c2ccccc2NC(=O)c2ccc(Br)cc2)CC1	none (no result: TAG inh)
CCCCCCn1c(SCC(=O)Nc2cc(C)on2)nc2ccccc2c1=O	MC4R barr agon 12 (no result: TAG inh)
CCc1ccccc1NC(=O)c1sc2nc(C)cc(C)c2c1N	none (no result: TAG inh)
Cc1cc(C)c(C)c(S(=O)(=O)ON2C(=O)c3ccccc3C2=O)c1C	Calb FLC 101 (no result: TAG inh)
CC1(C)CC(=O)C=C(C#CC2(O)CCCCC2)C1	TAG inh 56 (no result: Efflux pump mplx, Calb FLC)
CC(C)(C)S(=O)(=O)N1Cc2cc(CO)ccc2[C@H]1CCO	none (no result: MC4R barr agon, Efflux pump mplx, Calb FLC, MC4R antagonist, TAG inh)
COc1ccc(NC(=O)OC[C@@H]2CSCCS(=O)(=O)N2)cc1	none (no result: MC4R barr agon, Efflux pump mplx, Calb FLC, MC4R antagonist, TAG inh)
COc1ccc(-c2ccc3c(c2)c(Sc2ccccc2)c(-c2ccccc2)n3C)cn1	none (no result: MC4R barr agon, Efflux pump mplx, Calb FLC, MC4R antagonist, TAG inh)
COC(=O)c1cc2c(c3c4ccccc4n(S(=O)(=O)c4ccc(OC)cc4)c13)C(=O)N(Cc1ccc(C(F)(F)F)cc1)C2	none (no result: MC4R barr agon, Efflux pump mplx, Calb FLC, MC4R antagonist, TAG inh)
O=C(/C=C/c1ccccc1)NNc1ccc(Cl)cc1	Calb FLC 97.3
COc1ccc(CNC(=O)[C@H](Cc2ccccc2)NC(=O)CC[C@H]2O[C@@H](n3ccc(=O)[nH]c3=O)[C@H](O)[C@@H]2O)cc1	none (no result: MC4R barr agon, Efflux pump mplx, Calb FLC, MC4R antagonist, TAG inh)
Cc1cccc(NC(=O)c2cc(NC(=O)C3CCCCC3C(=O)O)ccc2N2CCCCC2)c1 (configuration not stated)	none (no result: Calb FLC, TAG inh)
Cc1cc(S(=O)(=O)Nc2ccc3ccccc3c2)c(C)s1	MC4R barr agon 8.8 (no result: TAG inh)
CC(C)c1ccc(S(=O)(=O)/N=C2/C=C(Sc3ncn[nH]3)C(=O)c3ccccc32)cc1	MC4R antagonist 29.4 (no result: Calb FLC, GalR3 antag, TAG inh)
Cc1ccc(-n2[nH]c(C)c(/C=N/NC(=O)c3ccc([N+](=O)[O-])cc3)c2=O)c(C)c1	Calb FLC 103.2 (no result: TAG inh)
COC(=O)[C@H](N[C@H](/C=C/c1ccccc1)[C@@H](O)Cc1ccccc1)c1ccccc1	none (no result: MC4R barr agon, Efflux pump mplx, Calb FLC, MC4R antagonist, TAG inh)
CNc1ncnc2c1ncn2[C@H]1CN(CCOC)C[C@@H](CO)O1	none (no result: Efflux pump mplx, Calb FLC)
O=C(Nc1cccc(S(=O)(=O)Nc2ccc(Cl)cc2)c1)c1ccc(Cl)nc1	GalR3 antag 73
N=C1/C(=C/c2cccn2Cc2ccc(Cl)cc2)C(=O)N=C2SC=CN12	MC4R barr agon 9.4 (no result: TAG inh)
Cc1noc(C)c1COC(=O)c1cc(F)c(F)cc1Cl	none
c1ccc(OCc2nnc3sc(-c4cccs4)nn23)cc1	none
